Assay results taken from ChEMBL document CHEMBL1144707, “Antiparasitic, antineuroinflammatory, and cytotoxic polyketides from the marine sponge Plakortis angulospiculatus collected in Brazil” (J Nat Prod, 2008).
Values after ≈ are worked out from the molar mass of the structure shown. Active and inactive are the calls of the source. No cut-off for these calls is given here.

What was measured:
[1] = system: Trypanosoma cruzi; assay: Antitrypanosomal activity against Trypanosoma cruzi Y infected in […] LLC-MK2 cells after 24 hrs by MTT assay; assay type: functional, organism-based; settings: LLC-MK2, 24 h
In short: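 Free trypomastigotes (Y strain) from LLC-MK2 cultures, seeded at 1 × 10^6 cells/well. Incubated up to 100 µg/mL for 24 h at 37 °C in 5% CO2, benznidazole as standard. Viability by MTT conversion, formazan extracted with 10% SDS for 18 h at 24 °C. IC50 in µg/mL.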

[2] = system: Leishmania chagasi; assay: Antileishmanial activity against Leishmania chagasi intracellular amastigotes infected in hamster macrophages after 48 hrs […]; assay type: functional, organism-based
In short: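 Intracellular amastigotes tested in infected macrophages, with pentavalent antimony as standard. Amastigotes were obtained from hamster spleens 60–70 days postinfection. Parasite burden was scored as the mean number of amastigotes per macrophage over 500 cells. Result expressed as IC50.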

[3] = Selectivity index, ratio of mouse peritoneal macrophages to Antitrypanosomal activity against Trypanosoma cruzi Y
[4] = Antiinflammatory activity in rat neonatal brain microglia cells assessed as drug level causing 50% LDH release; assay type: functional, cell-based
In short: (§1)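 Rat neonatal brain microglia, 2 × 10^5 cells per well, primed with E. coli LPS (0.3 ng/mL) for 17 h at 35.9 °C in 5% CO2. Cells were washed with HBSS, exposed to compounds (0.1–10 µM) or DMSO vehicle for 15 min, then stimulated with PMA (1 µM) for 70 min. O2-, TXB2 and LDH release were measured, duplicates, two independent experiments. IC50 for O2- and TXB2. LDH50 is the concentration giving 50% of the LDH release seen with 0.1% Triton X-100.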

[5] = system: HL-60; assay: Cytotoxicity against human HL60 cells; assay type: functional, cell-based
[6] = Cytotoxicity against human macrophages after 48 hrs by MTT assay; assay type: cell-based, Macrophage
[7] = system: HCT-8; assay: Cytotoxicity against human HCT8 cells; assay type: functional, cell-based
[8] = Selectivity index, ratio of IC50 for human macrophages to IC50 for antileishmanial activity against Leishmania chagasi intracellular amastigotes; assay type: functional
In short: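 Ratio of macrophage cytotoxicity IC50 (MTT, 48 h) to IC50 against L. chagasi intracellular amastigotes.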

[9] = Antiinflammatory activity in rat neonatal brain microglia cells assessed as phorbol 12-myristate 13-acetate-stimulated superoxide release; assay type: functional, cell-based; in short: as §1
[10] = Antiinflammatory activity in rat neonatal brain microglia cells assessed as phorbol 12-myristate 13-acetate-stimulated thromboxane B2 release; assay type: functional, cell-based; in short: as §1
[11] = system: MDA-MB-435; assay: Cytotoxicity against human MDA-MB-435 cells; assay type: functional, cell-based
[12] = system: SF-295; assay: Cytotoxicity against human SF295 cells; assay type: functional, cell-based
[13] = system: Leishmania chagasi; assay: Antileishmanial activity against Leishmania chagasi promastigotes infected in hamster after 48 hrs by MTT assay; assay type: functional, organism-based
In short: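 Promastigotes maintained in M-199 with 10% calf serum and 0.25% hemin at 24 °C, seeded at 1 × 10^6 cells/well. Incubated with 0.488–500 µg/mL for 48 h at 24 °C, pentamidine as standard. Viability by MTT at 570 nm.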

[14] = Toxicity in BALB/c mouse erythrocytes assessed as hemolysis at 6.25 ug/ml after 2 hrs; assay type: cell-based, Erythrocyte; settings: read-out: Activity
In short: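 A 3% suspension of BALB/c mouse erythrocytes incubated with compounds for 2 h at 25 °C. Supernatant absorbance read at 550 nm.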

[15] = system: Leishmania chagasi; assay: Induction of morphological changes in Leishmania chagasi promastigotes assessed as increase in vacuoles at 17 ug/ml after 3 hrs by electron microscopy; assay type: functional, organism-based
In short: (§2)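 Promastigotes (kept in M-199 with 10% calf serum and 0.25% hemin at 24 °C) incubated with compound at 17 µg/mL at 24 °C for 0, 1, 3, 5 or 7 h. Cells then processed for transmission electron microscopy and compared with an untreated control for ultrastructural changes.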

[16] = system: Leishmania chagasi; assay: Induction of morphological changes in Leishmania chagasi promastigotes assessed as nuclear destruction with chromatin decondensation at 17 ug/ml after 5 hrs by electron microscopy; assay type: functional, organism-based; in short: as §2
[17] = system: Macrophage; assay: Induction of nitric oxide in BALB/c mouse peritoneal macrophages at 4 ug/mL after 24 hrs by griess assay; assay type: functional, cell-based
In short: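 Peritoneal macrophages incubated 24 h at 37 °C with compound at 4 µg/mL. LPS at 50 µg/mL served as the internal activation control. NO measured by Griess reaction, absorbance at 540 nm.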

[18] = system: Leishmania chagasi; assay: Induction of morphological changes in Leishmania chagasi promastigotes assessed as mitochondrial swelling at 17 ug/ml after 3 hrs by electron microscopy; assay type: functional, organism-based; in short: as §2
[19] = system: Leishmania chagasi; assay: Induction of morphological changes in Leishmania chagasi promastigotes assessed as cell membrane detachment at 17 ug/ml after 5 hrs by electron microscopy; assay type: functional, organism-based; in short: as §2
[20] = system: Leishmania chagasi; assay: Induction of morphological changes in Leishmania chagasi promastigotes assessed as flagellar blebs at 17 ug/ml after 3 hrs by electron microscopy; assay type: functional, organism-based; in short: as §2
[21] = system: Leishmania chagasi; assay: Induction of morphological changes in Leishmania chagasi promastigotes assessed as nuclear membrane blebs at 17 ug/ml after 5 hrs by electron microscopy; assay type: functional, organism-based; in short: as §2
[22] = system: Leishmania chagasi; assay: Induction of morphological changes in Leishmania chagasi promastigotes assessed as abnormal chromatin at 17 ug/ml after 3 hrs by electron microscopy; assay type: functional, organism-based; in short: as §2
[23] = Leishmania chagasi, 48 h, read-out: IC50
[24] = Homo sapiens, Macrophage, 48 h, read-out: IC50

Question: Which IC50 [1] does the source give for `CC/C=C/[C@H](CC)C[C@]1(CC)C=C(CC)/C(=C/C(=O)OC)O1` here?
Answer: 16.5 µg/mL (≈ 53.8 µM)

Question: What about the IC50 [2, 23] of the same compound?
Answer: 1.6 µg/mL (≈ 5.22 µM)

Question: What about the Selectivity index [3] of the same compound?
Answer: 1.8

Question: What about the IC50 [4] of the same compound?
Answer: > 10 µM

Question: What about the IC50 [5] of the same compound?
Answer: 8.6 µg/mL (≈ 28.1 µM)

Question: What about the IC50 [6, 24] of the same compound?
Answer: 30.2 µg/mL (≈ 98.5 µM)

Question: And the IC50 [7]?
Answer: 7.2 µg/mL (≈ 23.5 µM)

Question: What about the Selectivity index [8] of the same compound?
Answer: 18.6

Question: And the IC50 [9]?
Answer: > 10 µM

Question: What about the IC50 [10] of the same compound?
Answer: > 10 µM

Question: And the IC50 [11]?
Answer: 9.6 µg/mL (≈ 31.3 µM)

Question: And the IC50 [12]?
Answer: 11.4 µg/mL (≈ 37.2 µM)

Question: What about the IC50 [13] of the same compound?
Answer: 8.5 µg/mL (≈ 27.7 µM)

Question: What about the hemolysis at 2 h, 6.25 ug/ml [14] of the same compound?
Answer: 7.24%

Question: For `CCCC[C@H](CC)C[C@]1(CC)C=C(CC)/C(=C\C(=O)OC)O1`, which IC50 [1] is on record?
Answer: 31.6 µg/mL (≈ 102 µM)

Question: And the IC50 [2, 23]?
Answer: 3.4 µg/mL (≈ 11 µM)

Question: What about the Selectivity index [3] of the same compound?
Answer: 1

Question: What about the IC50 [4] of the same compound?
Answer: > 10 µM

Question: What about the IC50 [5] of the same compound?
Answer: 15.2 µg/mL (≈ 49.3 µM)

Question: What about the IC50 [6, 24] of the same compound?
Answer: 31.6 µg/mL (≈ 102 µM)

Question: What about the IC50 [7] of the same compound?
Answer: 8 µg/mL (≈ 25.9 µM)

Question: What about the Selectivity index [8] of the same compound?
Answer: 9.2

Question: And the IC50 [9]?
Answer: > 10 µM

Question: What about the IC50 [10] of the same compound?
Answer: > 10 µM

Question: And the IC50 [11]?
Answer: 6.5 µg/mL (≈ 21.1 µM)

Question: And the IC50 [12]?
Answer: 16.8 µg/mL (≈ 54.5 µM)

Question: What about the IC50 [13] of the same compound?
Answer: 3.9 µg/mL (≈ 12.6 µM)

Question: What about the hemolysis at 2 h, 6.25 ug/ml [14] of the same compound?
Answer: 0%

Question: Which IC50 [1] does the source give for `O=C(Cn1ccnc1[N+](=O)[O-])NCc1ccccc1` [BENZNIDAZOLE] here?
Answer: 36.3 µg/mL (≈ 139 µM)

Question: With `N=C(N)c1ccc(OCCCCCOc2ccc(C(=N)N)cc2)cc1` [PENTAMIDINE] as the compound, how does the IC50 [6, 24] read?
Answer: 8.7 µg/mL (≈ 25.6 µM)

Question: What about the IC50 [13] of the same compound?
Answer: 0.1 µg/mL (≈ 0.294 µM)

Question: Which Activity [15] does the source give for `CC/C=C/[C@H](CC)C/C(=C/[C@@]1(CC)C[C@H](CC)[C@H](CC(=O)O)OO1)CC` [PLAKORTIDE N] here?
Answer: Active

Question: And the IC50 [1]?
Answer: 2.3 µg/mL (≈ 6.27 µM)

Question: And the Activity [16]?
Answer: Active

Question: What about the IC50 [2, 23] of the same compound?
Answer: 0.5 µg/mL (≈ 1.36 µM)

Question: And the Selectivity index [3]?
Answer: 7.1

Question: What about the Activity [17] of the same compound?
Answer: inactive

Question: And the Activity [18]?
Answer: Active

Question: And the IC50 [4]?
Answer: > 10 µM

Question: What about the IC50 [6, 24] of the same compound?
Answer: 16.6 µg/mL (≈ 45.3 µM)

Question: What about the Selectivity index [8] of the same compound?
Answer: 31.7

Question: What about the IC50 [9] of the same compound?
Answer: > 10 µM

Question: And the IC50 [10]?
Answer: 0.93 µM

Question: What about the Activity [19] of the same compound?
Answer: Active

Question: What about the Activity [20] of the same compound?
Answer: Active

Question: And the IC50 [13]?
Answer: 1.9 µg/mL (≈ 5.18 µM)

Question: What about the Activity [21] of the same compound?
Answer: Active

Question: What about the Activity [22] of the same compound?
Answer: Active

Question: And the hemolysis at 2 h, 6.25 ug/ml [14]?
Answer: 0%

Question: For `CC/C=C/[C@H](CC)C[C@@]1(C)C[C@@H](CC)[C@@H](CC(=O)OC)OO1` [PLAKORTIN], which IC50 [4] is on record?
Answer: > 10 µM

Question: And the IC50 [5]?
Answer: 13.3 µg/mL (≈ 42.6 µM)

Question: And the IC50 [6, 24]?
Answer: 4.7 µg/mL (≈ 15 µM)

Question: And the IC50 [7]?
Answer: 3 µg/mL (≈ 9.6 µM)

Question: What about the IC50 [9] of the same compound?
Answer: > 1 µM

Question: And the IC50 [10]?
Answer: > 1 µM

Question: And the IC50 [11]?
Answer: 10.4 µg/mL (≈ 33.3 µM)

Question: And the IC50 [12]?
Answer: 9.8 µg/mL (≈ 31.4 µM)

Question: What about the IC50 [13] of the same compound?
Answer: 6 µg/mL (≈ 19.2 µM)

Question: And the hemolysis at 2 h, 6.25 ug/ml [14]?
Answer: 0%

Question: With `CC/C=C/[C@H](CC)C[C@]1(C)C=C(CC)/C(=C/C(=O)OC)O1` [SPONGOSORITIN A] as the compound, how does the IC50 [1] read?
Answer: 25.7 µg/mL (≈ 87.9 µM)

Question: What about the IC50 [2, 23] of the same compound?
Answer: 3.1 µg/mL (≈ 10.6 µM)

Question: What about the Selectivity index [3] of the same compound?
Answer: 1.15

Question: What about the IC50 [4] of the same compound?
Answer: > 10 µM

Question: What about the IC50 [5] of the same compound?
Answer: > 25 µg/mL

Question: And the IC50 [6, 24]?
Answer: 29.8 µg/mL (≈ 102 µM)

Question: What about the IC50 [7] of the same compound?
Answer: > 25 µg/mL

Question: What about the Selectivity index [8] of the same compound?
Answer: 9.6

Question: And the IC50 [9]?
Answer: > 10 µM

Question: What about the IC50 [10] of the same compound?
Answer: > 10 µM

Question: And the IC50 [11]?
Answer: > 25 µg/mL

Question: And the IC50 [12]?
Answer: > 25 µg/mL

Question: What about the IC50 [13] of the same compound?
Answer: 2.5 µg/mL (≈ 8.55 µM)

Question: And the hemolysis at 2 h, 6.25 ug/ml [14]?
Answer: 1.8%

Question: With MEGLUMINE ANTIMONATE as the compound, how does the IC50 [2] read?
Answer: 21 µg/mL

Question: And the IC50 ([6]; macrophage)?
Answer: > 1000 µg/mL
